ChEMBL document CHEMBL3826877, “Fatty Acid Amide Hydrolase (FAAH), Acetylcholinesterase (AChE), and Butyrylcholinesterase (BuChE): Networked Targets for the Development of Carbamates as Potential Anti-Alzheimer's Disease Agents” (J Med Chem, 2016)

Legend:
[1] = biological target: T1, Cholinesterase (Homo sapiens, UniProt P06276); test: Inhibition of human serum BuChE assessed as enzyme carbamoylation using butyrylthiocholine iodide as substrate preincubated with enzyme followed by substrate addition by Ellman's method; settings: TDE = time-dependent effect
T1 sequence (P06276 whole entry): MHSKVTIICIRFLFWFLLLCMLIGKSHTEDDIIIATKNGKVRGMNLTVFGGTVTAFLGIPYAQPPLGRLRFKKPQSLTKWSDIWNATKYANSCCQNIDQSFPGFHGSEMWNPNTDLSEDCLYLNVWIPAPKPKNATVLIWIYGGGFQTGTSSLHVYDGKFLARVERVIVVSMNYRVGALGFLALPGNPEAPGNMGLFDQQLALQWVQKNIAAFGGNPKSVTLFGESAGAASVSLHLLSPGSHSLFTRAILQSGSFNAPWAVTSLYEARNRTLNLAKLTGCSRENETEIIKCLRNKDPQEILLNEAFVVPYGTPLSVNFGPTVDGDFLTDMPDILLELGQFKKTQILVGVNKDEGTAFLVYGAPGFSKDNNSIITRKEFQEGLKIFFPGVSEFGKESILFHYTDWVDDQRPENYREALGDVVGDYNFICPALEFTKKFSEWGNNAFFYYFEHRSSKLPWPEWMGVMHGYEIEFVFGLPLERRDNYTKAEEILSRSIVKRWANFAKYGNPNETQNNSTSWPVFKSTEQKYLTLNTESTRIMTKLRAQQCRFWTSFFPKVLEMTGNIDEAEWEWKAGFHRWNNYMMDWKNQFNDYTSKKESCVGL

[2] = biological target: T2, Acetylcholinesterase (Homo sapiens, UniProt P22303); test: Inhibition of recombinant human AChE expressed in HEK293 cells assessed as enzyme carbamoylation using acetylthiocholine iodide as substrate preincubated with enzyme followed by substrate addition by Ellman's method; settings: TDE = time-dependent effect
T2 sequence (P22303 whole entry): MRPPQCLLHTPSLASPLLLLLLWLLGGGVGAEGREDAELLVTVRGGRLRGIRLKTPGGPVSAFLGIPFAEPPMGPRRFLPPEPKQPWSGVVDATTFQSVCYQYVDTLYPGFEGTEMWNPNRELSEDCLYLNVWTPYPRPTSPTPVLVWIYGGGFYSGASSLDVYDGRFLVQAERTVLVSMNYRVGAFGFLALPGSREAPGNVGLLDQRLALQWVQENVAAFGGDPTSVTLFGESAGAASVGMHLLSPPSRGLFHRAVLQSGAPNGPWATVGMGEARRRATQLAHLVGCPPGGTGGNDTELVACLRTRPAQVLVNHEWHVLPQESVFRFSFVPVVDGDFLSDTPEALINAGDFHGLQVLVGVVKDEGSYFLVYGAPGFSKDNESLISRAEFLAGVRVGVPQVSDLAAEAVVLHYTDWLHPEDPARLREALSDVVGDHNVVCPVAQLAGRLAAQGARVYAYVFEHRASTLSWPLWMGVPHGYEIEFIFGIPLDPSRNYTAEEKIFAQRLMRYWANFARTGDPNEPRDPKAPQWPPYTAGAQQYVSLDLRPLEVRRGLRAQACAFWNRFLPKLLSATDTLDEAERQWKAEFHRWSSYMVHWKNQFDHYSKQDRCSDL

[3] = biological target: T2, Acetylcholinesterase; test: Inhibition of recombinant human AChE expressed in HEK293 cells using acetylthiocholine iodide as substrate preincubated for 120 mins followed by substrate addition by Ellman's method
How it was run: (§1)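 Ellman assay at 37 °C in 0.1 M phosphate pH 8.0 with 340 µM DTNB, 0.02 U/mL enzyme and 550 µM thiocholine substrate. Enzyme and inhibitor preincubated before substrate: AChE 120 min (one compound 60 min), BuChE 15 or 20 min depending on N-substituent. Non-enzymatic blanks run. […] IC50 by linear regression of % inhibition vs log concentration. Mean of 2-3 independent runs in duplicate.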

[4] = biological target: T3, Fatty-acid amide hydrolase 1 (Rattus norvegicus, UniProt P97612); test: Inhibition of FAAH in rat brain membrane using N-arachidonoyl-[14C]-ethanolamine as substrate preincubated for 20 mins followed by substrate addition measured after 30 mins by scintillation counting method; format: cell membranes
T3 sequence (P97612 whole entry): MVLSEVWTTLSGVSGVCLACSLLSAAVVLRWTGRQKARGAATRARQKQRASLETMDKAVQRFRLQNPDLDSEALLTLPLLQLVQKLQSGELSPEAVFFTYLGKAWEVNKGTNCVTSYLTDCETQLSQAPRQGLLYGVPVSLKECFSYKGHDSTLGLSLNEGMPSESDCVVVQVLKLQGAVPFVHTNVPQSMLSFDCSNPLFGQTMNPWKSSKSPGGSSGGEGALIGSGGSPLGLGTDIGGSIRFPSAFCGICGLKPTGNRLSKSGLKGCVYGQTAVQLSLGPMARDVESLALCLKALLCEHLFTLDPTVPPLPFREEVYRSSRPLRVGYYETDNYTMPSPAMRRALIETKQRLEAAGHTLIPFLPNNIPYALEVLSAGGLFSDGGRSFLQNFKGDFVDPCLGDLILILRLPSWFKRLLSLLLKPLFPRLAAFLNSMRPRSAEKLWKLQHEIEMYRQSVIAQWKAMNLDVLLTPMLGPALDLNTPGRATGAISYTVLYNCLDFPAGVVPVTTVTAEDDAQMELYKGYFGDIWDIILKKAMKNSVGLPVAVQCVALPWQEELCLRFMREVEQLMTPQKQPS
How it was run: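 Compound preincubated 20 min at 37 °C with rat brain 10,000 x g membranes (70 µg/sample), then [14C]-AEA (diluted with AEA) added in 50 mM Tris-HCl pH 9.00-10.00, 37 °C, 30 min. [14C]-ethanolamine counted by scintillation after CHCl3/MeOH 1:1 extraction.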

[5] = biological target: T1, Cholinesterase; test: Inhibition of human serum BuChE using butyrylthiocholine iodide as substrate preincubated for 20 mins followed by substrate addition by Ellman's method; how it was run: as §1
[6] = biological target: T3, Fatty-acid amide hydrolase 1; test: Inhibition of FAAH in rat brain membrane using N-arachidonoyl-[14C]-ethanolamine as substrate incubated for 30 mins by scintillation counting method; format: cell membranes
How it was run: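 Rat brain 10,000 x g membrane fraction (70 µg/sample) co-incubated with compound and [14C]-AEA diluted with unlabelled AEA in 50 mM Tris-HCl, pH 9.00-10.00, 37 °C, 30 min. Released [14C]-ethanolamine measured by scintillation of the aqueous phase after CHCl3/MeOH 1:1 extraction.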

[7] = test system: SH-SY5Y; test: Cytotoxicity against human SH-SY5Y assessed as reduction in cell viability at 1 to 50 uM after 24 hrs by MTT assay; format: cell-based
How it was run: (§2)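 SH-SY5Y neuroblastoma cells grown in DMEM with 2 mM L-glutamine, penicillin/streptomycin and 10% FBS. Cells seeded and cultured overnight at 37°C, 5% CO2. Compounds in DMSO (final under 0.1%) added for 24 h. MTT 0.5 mg/mL added for 3 h, formazan taken up in isopropanol, absorbance read at 620 nm. Viability given relative to vehicle. Three independent experiments in quadruplicate.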

[8] = biological target: T3, Fatty-acid amide hydrolase 1; test: Inhibition of FAAH in rat brain membrane at pH 9 using N-arachidonoyl-[14C]-ethanolamine as substrate preincubated for 10 mins followed by substrate addition measured after 30 mins by scintillation counting method; format: cell membranes
How it was run: (§3)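 Rat brain 10,000 x g membrane fraction (70 µg/sample) in 50 mM Tris-HCl at pH 9.0 or 7.4, preincubated 10 min with compound. [14C]-AEA diluted with AEA then added, reaction run at 37 °C. [14C]-ethanolamine in the aqueous phase after CHCl3/MeOH 1:1 extraction counted by scintillation.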

[9] = biological target: T3, Fatty-acid amide hydrolase 1; test: Inhibition of FAAH in rat brain membrane at pH 7.4 using N-arachidonoyl-[14C]-ethanolamine as substrate preincubated for 10 mins followed by substrate addition measured after 30 mins by scintillation counting method; format: cell membranes; how it was run: as §3
[10] = biological target: T1, Cholinesterase; test: Inhibition of human serum BuChE using butyrylthiocholine iodide as substrate preincubated for 15 mins followed by substrate addition by Ellman's method; how it was run: as §1
[11] = test system: Homo sapiens; test: Binding affinity to AChE in human assessed as enzyme reactivation half life at 1.5 mg/kg, iv dosed over 60 mins infusion; format: functional, organism-based
[12] = biological target: T2, Acetylcholinesterase; test: Inhibition of recombinant human AChE expressed in HEK293 cells using acetylthiocholine iodide as substrate preincubated for 60 mins followed by substrate addition by Ellman's method; how it was run: as §1
[13] = biological target: T2, Acetylcholinesterase; test: Inhibition of recombinant human AChE expressed in HEK293 cells assessed as pseudo-first order rate constant for enzyme carbamoylation using acetylthiocholine iodide as substrate preincubated for 15 to 120 mins followed by substrate addition by Ellman's method
How it was run: (§4)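 Stopped-time assay at pH 8.0, 37 °C, five inhibitor concentrations. AChE: 16.7-167.5 nM, residual activity read at 15, 30, 60, 90 and 120 min. BuChE: 0.46-4.58 nM, read at […], 2, 5, 10, 15 and 30 min. Activities corrected against an uninhibited control at each time. R = R0·exp(−kobs·t)+R∞ fitted to give kobs. k3 obtained from a double-reciprocal plot of kobs vs [I].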

[14] = biological target: T1, Cholinesterase; test: Inhibition of human serum BuChE assessed as pseudo-first order rate constant for enzyme carbamoylation using butyrylthiocholine iodide as substrate preincubated for 2 to 30 mins followed by substrate addition by Ellman's method; how it was run: as §4
[15] = test system: SH-SY5Y; test: Cytotoxicity against human SH-SY5Y assessed as reduction in cell viability at 50 uM after 24 hrs by MTT assay; format: cell-based; how it was run: as §2
[16] = test system: SH-SY5Y; test: Cytotoxicity against human SH-SY5Y assessed as reduction in cell viability at 1 to 25 uM after 24 hrs by MTT assay; format: cell-based; how it was run: as §2
[17] = test system: Homo sapiens; test: Binding affinity to AChE in human assessed as enzyme reactivation half life at 8 to 40 mg/kg, po; format: functional, organism-based

| SMILES | inhibition [1] | inhibition [2] | IC50 [3] [nM] | IC50 [4] [nM] | IC50 [5] [nM] | IC50 [6] [nM] | IC50 [10] [nM] | also measured |
| --- | --- | --- | --- | --- | --- | --- | --- | --- |
| CCCCCCCNC(=O)Oc1cccc(CN(C)CCCOc2ccc3c(=O)c4cccnc4oc3c2)c1 | tde | tde | 13 | 202 | 0.69 | 3130 |  |  |
| CCCCCCCNC(=O)Oc1cccc(CN(C)CCCOc2ccc3c4c(c(=O)oc3c2)CCCC4)c1 | tde | tde | 21.6 | 306 | 0.27 | 2490 |  |  |
| CN(CCCOc1ccc2ccc(=O)oc2c1)Cc1cccc(OC(=O)NCCCCCc2ccccc2)c1 | tde | tde |  |  |  |  |  | Activity [7]: Non-toxic; IC50 [8]: 183 nM; IC50 [9]: 4100 nM |
| CN(CCCOc1ccc2c(c1)oc(=O)c1ccccc12)Cc1cccc(OC(=O)NCCCCCc2ccccc2)c1 | tde | tde | 390 | 312 |  | 1830 | 1.19 |  |
| CN(CCCOc1ccc2cc(-c3ccccc3)c(=O)oc2c1)Cc1cccc(OC(=O)NCCCCCc2ccccc2)c1 | tde | tde | 125 | 250 |  | 1850 | 2.06 |  |
| Cc1cc(=O)oc2cc(OCCCN(C)Cc3cccc(OC(=O)NCCCCCc4ccccc4)c3)ccc12 | tde | tde | 80.5 | 135 |  | 459 | 2.75 |  |
| CN(CCCOc1ccc2cc(-c3ccc(Cl)cc3)c(=O)oc2c1)Cc1cccc(OC(=O)NCCCCCc2ccccc2)c1 | tde | tde | 900 | 265 |  | 1470 | 3.51 |  |
| O=C(NCCCCCc1ccccc1)Oc1ccc(Cn2cc(COc3ccc4ccc(=O)oc4c3)nn2)cc1 |  |  | 255 | 28.5 |  | 113 | 1.17 |  |
| CN(CCCOc1ccc2c3c(c(=O)oc2c1)CCCC3)Cc1cccc(OC(=O)NCCCCCc2ccccc2)c1 | tde | tde | 89.9 | 1390 |  | 3480 | 1.44 |  |
| CN(CCCOc1ccc2ccc(=O)oc2c1)Cc1cccc(OC(=O)NCCCCCCc2ccccc2)c1 | tde | tde | 109 | 530 |  | 1790 | 2.85 |  |
| O=C(NCCCCCc1ccccc1)Oc1cccc(-n2cc(COc3ccc4ccc(=O)oc4c3)nn2)c1 |  |  | 1170 | 44.7 |  | 209 | 15.2 |  |
| CNC(=O)Oc1ccc2c(c1)[C@]1(C)CCN(C)[C@@H]1N2C |  |  |  |  |  |  |  | T1/2 [11]: 0.5 h |
| CCCCCCCNC(=O)Oc1ccc(-n2cc(COc3ccc4ccc(=O)oc4c3)nn2)cc1 |  |  | 158000 | 21.3 | 122000 | 167 |  |  |
| O=C(NCCCCCc1ccccc1)Oc1cccc(Cn2cc(COc3ccc4ccc(=O)oc4c3)nn2)c1 |  |  | 922 | 27.9 |  | 157 | 42.7 |  |
| CCCCCCCNC(=O)Oc1cccc(Cn2cc(COc3ccc4ccc(=O)oc4c3)nn2)c1 |  |  | 1040 | 32.6 | 78.2 | 109 |  |  |
| COc1ccc(-c2cc3ccc(OCCCN(C)Cc4cccc(OC(=O)NCCCCCc5ccccc5)c4)cc3oc2=O)cc1 | tde | tde | 312 | 322 |  | 2330 | 1.3 |  |
| CN(CCCCCOc1ccc2ccc(=O)oc2c1)Cc1cccc(OC(=O)NCCCCCc2ccccc2)c1 | tde | tde | 88.1 | 120 |  | 798 | 1.23 |  |
| NC(=O)c1cccc(-c2cccc(OC(=O)NC3CCCCC3)c2)c1 [URB-597] |  |  |  |  |  |  |  | Activity [7]: Non-toxic |
| CCCCCCc1ccc(NC(=O)Oc2cccc(CN(C)CCCOc3ccc4ccc(=O)oc4c3)c2)cc1 | tde | tde |  | > 50000 |  | > 50000 | 32.1 | IC50 [12]: 3800 nM; K [13]: 0.203 min⁻¹; K [14]: 0.461 min⁻¹ |
| COc1ccc(-c2cc3cc(OCCCN(C)Cc4cccc(OC(=O)NCCCCCc5ccccc5)c4)ccc3oc2=O)cc1 | tde | tde | 179 | 211 |  | 2830 | 1.15 |  |
| O=C(NCCCCCc1ccccc1)Oc1ccc(-n2cc(COc3ccc4ccc(=O)oc4c3)nn2)cc1 |  |  | 47900 | 43.3 |  | 236 | 1230 |  |
| CCCCCCCNC(=O)Oc1cccc(-n2cc(COc3ccc4ccc(=O)oc4c3)nn2)c1 |  |  | 702 | 15.7 | 71.2 | 61.9 |  | Activity [7]: Non-toxic |
| CCCCCCCNC(=O)Oc1cccc(CN(C)CCCOc2ccc3ccc(=O)oc3c2)c1 |  |  | 37.4 | 28.5 | 1.36 | 161 |  | Activity [15]: Toxic; Activity [16]: Non-toxic |
| CCCCCCCNC(=O)Oc1ccc(Cn2cc(COc3ccc4ccc(=O)oc4c3)nn2)cc1 |  |  | 214 | 55 | 15.9 | 354 |  |  |
| CCCCCCCNC(=O)Oc1cccc(CN(C)CCCCCOc2ccc3c(c2)Oc2ncccc2C3)c1 | tde | tde | 6.92 | 178 | 0.53 | 2180 |  |  |
| CCCCCCCNC(=O)Oc1ccc2c(c1)[C@]1(C)CCN(C)[C@@H]1N2C |  |  |  |  |  |  |  | T1/2 [17]: 10 h |
| CCCCCCCNC(=O)Oc1cccc(CN(C)CCCCCOc2ccc3ccc(=O)oc3c2)c1 | tde | tde | 11.3 | 242 | 0.79 | 1290 |  |  |
